Data as given in ChEMBL document CHEMBL1140992, “High throughput screening of potentially selective MMP-13 exosite inhibitors utilizing a triple-helical FRET substrate” (Bioorg Med Chem, 2009).
pIC50: −log10 of the molar value.

Assays:
[1] = target: Macrophage metalloelastase (Homo sapiens) (UniProt P39900); test: Inhibition recombinant MMP12 at 100 uM; set-up: scale not given: the % may be the effect or the level left
Outline: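 Recombinant MMP-12 was expressed directly in active form, with no zymogen activation step. Active concentration was determined by recombinant N-TIMP-1 titration, with Knight fSSP or NFF-3 as substrate.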

[2] = target: Neutrophil collagenase (Homo sapiens) (UniProt P22894); test: Inhibition recombinant MMP8 expressed in CHO-K1 cells at 100 uM; type: cell-based; set-up: scale not given: the % may be the effect or the level left
Chain of Neutrophil collagenase (Homo sapiens) (P22894 101-467 limits assumed): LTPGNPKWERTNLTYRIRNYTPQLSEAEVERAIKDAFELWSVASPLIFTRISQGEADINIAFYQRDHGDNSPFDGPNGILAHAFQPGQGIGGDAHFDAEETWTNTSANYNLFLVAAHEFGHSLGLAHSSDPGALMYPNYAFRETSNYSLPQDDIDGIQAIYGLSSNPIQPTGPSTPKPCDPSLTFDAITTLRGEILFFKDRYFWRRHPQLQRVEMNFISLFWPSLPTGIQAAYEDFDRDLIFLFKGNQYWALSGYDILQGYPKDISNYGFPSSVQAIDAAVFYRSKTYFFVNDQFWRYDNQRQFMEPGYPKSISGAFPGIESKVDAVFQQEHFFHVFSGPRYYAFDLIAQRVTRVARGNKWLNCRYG
Outline: (§1)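 Pro-enzyme (MMP-8 expressed in CHO-K1 cells; MMP-9 recombinant) was activated with 1 mM APMA for 1 h at 37 °C. Active enzyme concentration was determined by titration with recombinant N-TIMP-1, using Knight fSSP or NFF-3 substrate.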

[3] = target: T1, Interstitial collagenase (Homo sapiens) (UniProt P03956); test: Inhibition recombinant MMP1 at 100 uM; set-up: scale not given: the % may be the effect or the level left
T1 sequence (whole entry): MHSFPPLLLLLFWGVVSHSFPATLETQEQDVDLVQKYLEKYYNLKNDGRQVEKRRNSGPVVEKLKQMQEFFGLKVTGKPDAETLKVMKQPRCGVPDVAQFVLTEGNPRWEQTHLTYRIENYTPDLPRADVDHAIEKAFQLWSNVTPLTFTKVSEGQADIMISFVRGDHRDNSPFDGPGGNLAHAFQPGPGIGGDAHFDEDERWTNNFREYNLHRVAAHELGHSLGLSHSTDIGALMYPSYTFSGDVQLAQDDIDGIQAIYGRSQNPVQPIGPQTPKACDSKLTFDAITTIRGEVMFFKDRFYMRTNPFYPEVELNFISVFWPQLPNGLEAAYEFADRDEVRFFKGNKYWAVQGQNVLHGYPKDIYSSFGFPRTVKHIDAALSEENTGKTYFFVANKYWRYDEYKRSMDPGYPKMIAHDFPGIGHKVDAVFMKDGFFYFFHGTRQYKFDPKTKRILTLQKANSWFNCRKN
Outline: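 Enzyme source: proMMP-1 expressed in E. coli and refolded from inclusion bodies. Activated with 1 mM APMA plus 0.1 equiv MMP-3(Δ248-460) for 6 h at 37 °C. The MMP-3 fragment was then removed by size-exclusion chromatography. Active enzyme was quantified by titration with recombinant N-TIMP-1, using Knight fSSP or NFF-3 as substrate.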

[4] = target: T2, Collagenase 3 (Homo sapiens, UniProt P45452); test: Activity of human recombinant MMP13; set-up: concentration or dose not given beside the values
Outline: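 Recombinant full-length human proMMP-13, activated with 1 mM APMA for 2 h at 37 °C and active-site titrated with N-TIMP-1. Run in 1536-well format in Tris·HCl pH 7.5, 100 mM NaCl, 10 mM CaCl2, 0.05% Brij-35, 0.3% DMSO. Triple-helical FRET substrate fTHP-15 (Mca/Dnp). Stopped with EDTA after 4 h at 25 °C; fluorescence read at ex 325/em 450 nm. Dose-response in triplicate, 10-point 1:3 dilutions from 40 μM; IC50 from four-parameter sigmoidal fit.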

[5] = target: Matrix metalloproteinase-9 (Homo sapiens) (UniProt P14780); test: Inhibition recombinant MMP9 at 100 uM; set-up: scale not given: the % may be the effect or the level left; outline: as §1
Chain of Matrix metalloproteinase-9 (Homo sapiens) (P14780 whole entry): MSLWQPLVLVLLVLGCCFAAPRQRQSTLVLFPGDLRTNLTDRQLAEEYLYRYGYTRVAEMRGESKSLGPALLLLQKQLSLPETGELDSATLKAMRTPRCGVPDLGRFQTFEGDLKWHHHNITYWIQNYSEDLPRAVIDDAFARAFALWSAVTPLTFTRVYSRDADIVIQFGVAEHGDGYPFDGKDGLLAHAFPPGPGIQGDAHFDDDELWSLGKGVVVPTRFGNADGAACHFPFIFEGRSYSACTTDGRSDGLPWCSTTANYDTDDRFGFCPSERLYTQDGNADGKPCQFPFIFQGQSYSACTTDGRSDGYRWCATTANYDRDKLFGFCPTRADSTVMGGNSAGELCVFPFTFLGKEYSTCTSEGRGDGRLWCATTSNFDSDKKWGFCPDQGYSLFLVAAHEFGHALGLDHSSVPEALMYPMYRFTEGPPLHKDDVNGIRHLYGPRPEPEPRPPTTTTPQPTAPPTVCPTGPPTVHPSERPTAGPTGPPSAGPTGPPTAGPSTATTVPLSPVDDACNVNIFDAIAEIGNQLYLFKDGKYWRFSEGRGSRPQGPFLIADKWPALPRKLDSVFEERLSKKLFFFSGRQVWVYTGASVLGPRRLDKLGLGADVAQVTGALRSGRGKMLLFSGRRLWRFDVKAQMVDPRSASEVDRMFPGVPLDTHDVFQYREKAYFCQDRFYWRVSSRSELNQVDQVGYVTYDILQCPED

[6] = target: T2, Collagenase 3; test: Inhibition of human recombinant MMP13 expressed in Escherichia coli
[7] = target: 72 kDa type IV collagenase (Homo sapiens) (UniProt P08253); test: Inhibition recombinant MMP2 at 100 uM; set-up: scale not given: the % may be the effect or the level left
Chain of 72 kDa type IV collagenase (Homo sapiens) (P08253 110-660 limits assumed): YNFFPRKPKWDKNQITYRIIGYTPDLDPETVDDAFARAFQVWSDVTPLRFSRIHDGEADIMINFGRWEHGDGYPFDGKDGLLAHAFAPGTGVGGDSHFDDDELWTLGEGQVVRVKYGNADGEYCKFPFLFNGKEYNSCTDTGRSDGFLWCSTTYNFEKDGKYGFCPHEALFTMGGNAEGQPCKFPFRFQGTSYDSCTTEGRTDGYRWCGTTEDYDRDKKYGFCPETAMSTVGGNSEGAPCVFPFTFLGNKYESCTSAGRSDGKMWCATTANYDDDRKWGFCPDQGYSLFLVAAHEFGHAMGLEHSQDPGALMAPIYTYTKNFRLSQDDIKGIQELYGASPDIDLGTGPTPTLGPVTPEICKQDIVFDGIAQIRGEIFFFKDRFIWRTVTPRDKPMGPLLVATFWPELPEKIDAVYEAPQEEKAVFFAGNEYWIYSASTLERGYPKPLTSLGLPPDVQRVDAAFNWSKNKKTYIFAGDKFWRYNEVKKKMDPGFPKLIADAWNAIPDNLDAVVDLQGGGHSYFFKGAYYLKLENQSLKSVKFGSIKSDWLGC

[8] = target: Stromelysin-1 (Homo sapiens) (UniProt P08254); test: Inhibition recombinant MMP3 at 100 uM; set-up: scale not given: the % may be the effect or the level left
Chain of Stromelysin-1 (Homo sapiens) (P08254 100-477 limits assumed): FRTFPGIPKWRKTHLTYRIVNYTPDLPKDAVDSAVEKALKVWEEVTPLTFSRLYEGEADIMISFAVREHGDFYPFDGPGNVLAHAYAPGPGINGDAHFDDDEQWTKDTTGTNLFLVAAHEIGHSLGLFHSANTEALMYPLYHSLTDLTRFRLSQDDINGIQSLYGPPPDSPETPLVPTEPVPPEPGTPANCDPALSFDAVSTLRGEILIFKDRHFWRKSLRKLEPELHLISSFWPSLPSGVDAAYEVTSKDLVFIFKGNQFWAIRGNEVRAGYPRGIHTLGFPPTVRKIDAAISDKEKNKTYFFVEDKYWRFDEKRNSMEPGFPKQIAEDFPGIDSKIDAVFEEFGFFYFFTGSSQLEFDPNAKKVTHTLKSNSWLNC
Outline: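 ProMMP-3 was expressed in E. coli and folded from inclusion bodies. It was activated with 5 μg/mL chymotrypsin at 37 °C for 2 h, and chymotrypsin was then inactivated with 2 mM diisopropylfluorophosphate. Active concentration was set by N-TIMP-1 titration, with Knight fSSP or NFF-3 as substrate.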

Chain of Macrophage metalloelastase (Homo sapiens) (P39900 106-470 limits assumed): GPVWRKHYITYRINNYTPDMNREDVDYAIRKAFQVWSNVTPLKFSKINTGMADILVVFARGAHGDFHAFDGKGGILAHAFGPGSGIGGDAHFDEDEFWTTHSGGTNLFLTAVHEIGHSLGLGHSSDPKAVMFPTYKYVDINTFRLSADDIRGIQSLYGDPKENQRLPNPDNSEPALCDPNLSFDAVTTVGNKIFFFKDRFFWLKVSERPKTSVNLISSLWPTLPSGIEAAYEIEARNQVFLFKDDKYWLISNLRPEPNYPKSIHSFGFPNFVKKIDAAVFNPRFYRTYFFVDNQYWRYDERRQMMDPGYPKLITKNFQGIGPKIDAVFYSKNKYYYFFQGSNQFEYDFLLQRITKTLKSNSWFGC

Compound	Activity [1] [%]	Activity [2] [%]	Activity [3] [%]	Activity [4] [%]	Activity [5] [%]	pIC50 [6]	Activity [7] [%]	Activity [8] [%]
CCOC(=O)/C(C#N)=C1/C=Nc2ccccc2N1	100	80	94	62	99	5.47	100	96
Cc1nn(-c2ccccc2)c2sc(-c3nnc(S)o3)cc12	75	32	68	45	100	6.05	100	75
CCCCCCOc1ccc(C(CC(=O)O)C(N)=O)cc1 (stereo unspecified)	0	10	91	15	0		0	43
COc1ccc(C2C(C(C)=O)=C(C)N=c3s/c(=C\c4cc(C)n(C)c4C)c(=O)n32)c(OC)c1 (stereo unspecified)						< 4.40		
COc1ccc(CSc2nc(C)cc(O)n2)cc1	72	80	98	25	66		47	97
O=C(CSCc1nc(O)n[nH]1)NCCOc1cccc(Oc2ccccc2)c1	33	34	85	35	27		19	96
O=C1NC(=O)C(CCc2ccncc2)(c2ccccc2)C(=O)N1	1	8	27	14	3		17	87
CCOC(=O)C1CCCN(c2nc3ccccc3nc2C(C#N)C(=O)OCC)C1 (stereo unspecified)						4.88		
COc1cc(-n2nc(C)c3c2OC(N)=C(C#N)C3c2ccccc2)c(Cl)c(Br)c1O (stereo unspecified)						< 4.40		
Oc1nc(SCc2ccc(Cl)cc2)nc2c1CCC2						4.99		
O=C1NC(=O)C(CCc2ccncc2)(C2CCCCC2)C(=O)N1	21	50	47	35	27		49	96
CCN1C(=O)/C(=C2/Sc3ccccc3N2CCCS(=O)(=O)O)SC1=S	94	100	88	4	14		80	90
O=C(O)CCC(NS(=O)(=O)c1ccc(-c2ccccc2)cc1)C(=O)O (stereo unspecified)	2	2	25	4	14	5.68	7	63
C=CCN1C(=O)/C(=C2/Sc3ccccc3N2CCCS(=O)(=O)O)SC1=S	100	100	96	36	100		100	100
COc1cc(OC)cc(-c2nnc(Nc3nc4c(F)cccc4s3)o2)c1	64	36	96	35	75		73	95
COC(=O)c1ccc(CSc2nc(O)c3c(-c4cccs4)csc3n2)o1	92	94	93	42	100		100	92
